Measurements taken from article PMC3442410 (Molecular Biology of the Cell, 2012).
Changes are numbered by the printed parent chain.

Experiments:
[1] = molecular target: T1, OSBP (Oryctolagus cuniculus, UniProt P16258); experiment: Specific binding of [3H]25OH by purified OSBP; parameters: species or system rabbit
T1 sequence (P16258 1-809): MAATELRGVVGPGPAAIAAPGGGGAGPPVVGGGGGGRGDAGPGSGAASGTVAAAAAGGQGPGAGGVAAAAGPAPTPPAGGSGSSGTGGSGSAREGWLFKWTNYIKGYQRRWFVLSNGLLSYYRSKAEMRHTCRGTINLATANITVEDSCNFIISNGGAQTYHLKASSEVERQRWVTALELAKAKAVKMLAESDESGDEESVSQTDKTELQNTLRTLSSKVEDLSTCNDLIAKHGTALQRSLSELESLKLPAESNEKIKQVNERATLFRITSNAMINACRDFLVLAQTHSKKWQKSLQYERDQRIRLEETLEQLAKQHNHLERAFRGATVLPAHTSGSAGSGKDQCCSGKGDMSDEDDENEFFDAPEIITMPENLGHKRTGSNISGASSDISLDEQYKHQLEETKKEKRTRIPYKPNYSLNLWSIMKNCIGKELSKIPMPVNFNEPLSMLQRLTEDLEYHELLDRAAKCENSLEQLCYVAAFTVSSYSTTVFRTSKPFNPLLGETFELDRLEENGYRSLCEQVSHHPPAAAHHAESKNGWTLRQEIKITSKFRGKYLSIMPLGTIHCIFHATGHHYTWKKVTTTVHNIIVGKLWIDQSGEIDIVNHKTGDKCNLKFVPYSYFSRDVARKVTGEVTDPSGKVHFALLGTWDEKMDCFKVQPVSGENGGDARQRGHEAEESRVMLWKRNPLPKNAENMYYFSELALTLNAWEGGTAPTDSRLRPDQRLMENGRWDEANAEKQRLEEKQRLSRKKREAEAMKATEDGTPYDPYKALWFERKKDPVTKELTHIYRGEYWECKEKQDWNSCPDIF
Method in brief: (§1)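 His-tagged (C-terminal V5-His) rabbit OSBP or mutant expressed in Sf21 cells by baculovirus, purified and kept in Tris-HCl pH 7.4/250 mM NaCl. 12 pmol protein incubated with [3H]25OH in 10 mM HEPES pH 7.4, 100 mM KCl, 2% polyvinyl alcohol at 4°C, 16 h. Charcoal-dextran added for 30 min, then spun 10,000 × g, 10 min. Supernatant bound sterol counted by scintillation. Specific binding is total minus binding with 40-fold excess unlabeled 25OH.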

[2] = molecular target: T2, OSBP-S381A (Oryctolagus cuniculus, UniProt P16258, S381A); experiment: Specific binding of [3H]25OH by purified OSBP-S381A; parameters: species or system rabbit
T2 sequence (P16258 1-809 S381A): T1 sequence (P16258 1-809) with S381A
Method in brief: as §1

[3] = molecular target: T3, OSBP-S3E (Oryctolagus cuniculus, UniProt P16258, S381E/S384E/S387E); experiment: Specific binding of [3H]25OH by purified OSBP-S3E; parameters: species or system rabbit
T3 sequence (P16258 2-809 S381E/S384E/S387E limits assumed): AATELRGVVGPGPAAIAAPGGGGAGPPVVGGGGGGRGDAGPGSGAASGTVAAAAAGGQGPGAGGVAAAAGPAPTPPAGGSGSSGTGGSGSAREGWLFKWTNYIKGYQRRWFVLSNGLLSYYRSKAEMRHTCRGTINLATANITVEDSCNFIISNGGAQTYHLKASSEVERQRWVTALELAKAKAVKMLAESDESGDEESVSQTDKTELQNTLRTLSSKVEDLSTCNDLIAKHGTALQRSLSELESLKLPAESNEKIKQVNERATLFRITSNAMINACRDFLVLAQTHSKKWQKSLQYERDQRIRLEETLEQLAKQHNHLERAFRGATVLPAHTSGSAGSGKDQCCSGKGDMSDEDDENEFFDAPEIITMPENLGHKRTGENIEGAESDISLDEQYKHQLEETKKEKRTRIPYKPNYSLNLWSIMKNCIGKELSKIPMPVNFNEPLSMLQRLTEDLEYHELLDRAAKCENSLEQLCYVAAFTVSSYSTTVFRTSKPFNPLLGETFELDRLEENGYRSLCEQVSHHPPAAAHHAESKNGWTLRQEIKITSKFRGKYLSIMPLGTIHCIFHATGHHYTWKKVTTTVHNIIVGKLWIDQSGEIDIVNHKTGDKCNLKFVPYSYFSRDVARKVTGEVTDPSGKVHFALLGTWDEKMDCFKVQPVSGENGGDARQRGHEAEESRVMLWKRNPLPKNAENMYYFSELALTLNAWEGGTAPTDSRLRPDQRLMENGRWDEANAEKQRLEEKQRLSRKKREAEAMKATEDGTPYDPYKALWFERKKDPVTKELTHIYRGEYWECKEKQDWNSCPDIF
Method in brief: as §1

[4] = molecular target: T4, OSBP-S5E (Oryctolagus cuniculus, UniProt P16258, S381E/S384E/S387E/S388E/S391E); experiment: Specific binding of [3H]25OH by purified OSBP-S5E; parameters: species or system rabbit
T4 sequence (P16258 1-809 S381E/S384E/S387E/S388E/S391E): T1 sequence (P16258 1-809) with S381E, S384E, S387E, S388E, S391E
Method in brief: as §1

[5] = test system: SM synthesis; experiment: 25OH-activated SM synthesis; format: cell-based, CHO cells; details: 25OH 6 μM, 6 h
Method in brief: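 OSBP-deficient CHO cells (stable lentiviral shOSBP) grown in DMEM with 5% fetal calf serum, transiently transfected for 48 h (Lipofectamine 2000) with OSBP constructs carrying three silent shRNA-resistant mutations. Cells then treated with 25OH (6 μM) or solvent control for 6 h. SM and ceramide synthesis measured by [3H]serine incorporation. Mean and SEM of three experiments.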

[6] = molecular target: T1, OSBP; experiment: Direct extraction of radiolabeled PI or PI; format: binding, rabbit; details: OSBP 50 pmol; liposomes with 0.5 mol% [32P]PI(4)P; compared with [3H]PI
[7] = [3H]25OH, 12 pmol protein, 4°C, 16 h

Kd [1]	Bmax [1, 7]	Kd [2]	Bmax [2, 7]	Kd [3]	Bmax [3, 7]	Kd [4]	binding capacity (Bmax) [4, 7]	extraction from liposomes into supernatant [6]	Molecule	activation of SM synthesis ([5]; deficient CHO cells expressing S381A/S3A, S5E/S3D or S5E/S3A double mutants)	activation of SM synthesis ([5]; deficient CHO cells expressing wild-type OSBP)
28 ± 5 nM	0.63 ± 0.05	51 ± 12 nM	0.68 ± 0.11	58 ± 14 nM	0.49 ± 0.15	35 ± 9 nM	2.0 ± 0.26		C[C@H](CCCC(C)(C)O)[C@H]1CC[C@H]2[C@@H]3CC=C4C[C@@H](O)CC[C@]4(C)[C@H]3CC[C@]12C [25OH, 25-hydroxycholesterol]	2.5 fold	2.5 fold
								extracted significantly more	phosphatidylinositol 4-phosphate [PI(4)P]		
